Assay results as given in ChEMBL document CHEMBL1933010, “3-heterocyclyl quinolone inhibitors of the HCV NS5B polymerase” (Bioorg Med Chem Lett, 2012).

Experiments:
[1] = Inhibition of Hepatitis C virus genotype 1b BK isolate NS5b polymerase activity using [3H]UTP preincubated for 120 mins measured after 1 hr by scintillation proximity assay
In short: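 Scintillation proximity assay at 22 °C. Started with [3H]UTP, UTP, 250 nM 5'-biotinylated oligo(rU12) and poly(rA). Stopped at 120 min with tRNA/streptavidin SPA beads/EDTA; 30 min, then CsCl, 1 h, top-count.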

Hepatitis C virus = experiment: Antiviral activity against Hepatitis C virus genotype 1b infected in human HuH7 cells assessed as inhibition of viral replication after 48 hrs by quantitative RT-PCR; assay type: functional, organism-based, Hepacivirus hominis; settings: Huh-7, 48 h
In short: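 Huh7/Clone A replicon cells seeded at 40,000/well without G418 and kept overnight at 37 °C, 5% CO2. DMSO-serially diluted compound added (final DMSO 0.5%), 7 concentrations in triplicate, 48 h at 37 °C. Total RNA extracted; HCV replicon RNA quantified by TaqMan RT-qPCR relative to untreated cells (100%). EC50 from a 4-parameter curve fit.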

[2] = Cytotoxicity against human HuH7 cells assessed as cellular GAPDH level after 48 hrs by quantitative RT-PCR; assay type: cell-based, Huh-7; settings: read-out: GI50

| Structure (SMILES) | IC50 [1] | EC50 (Hepatitis C virus) | CC50 at 48 h [2] |
| --- | --- | --- | --- |
| COc1cc2c(=O)c(-c3noc(-c4ccccc4)n3)cn(Cc3ccc(Cl)cc3)c2cc1OC | > 10000 nM | – | – |
| COc1cc2c(=O)c(-c3nc(-c4ccc(Cl)cc4)no3)cn(Cc3ccc(Cl)cc3)c2cc1OC | > 10000 nM | – | – |
| COc1cc2c(=O)c(C3=N[C@@H](C)[C@@H](c4ccccc4)O3)cn(Cc3ccc(Cl)cc3)c2cc1OC | 4300 nM | 8910 nM | – |
| COc1cc2c(=O)c(-c3noc(Cc4ccccc4)n3)cn(Cc3ccc(Cl)cc3)c2cc1OC | 41 nM | 10300 nM | – |
| COc1cc2c(=O)c(-c3nc(Cc4ccccc4)no3)cn(Cc3ccc(Cl)cc3)c2cc1OC | 730 nM | – | – |
| COc1cc2c(=O)c(-c3nnc(Cc4ccc(Cl)cc4)o3)cn(Cc3ccc(Cl)cc3)c2cc1OC | 1600 nM | – | – |
| COc1ccc2c(c1)c(=O)c(-c1ncc(Cc3ccccc3)o1)cn2Cc1ccc(Cl)cc1 | 1800 nM | – | – |
| COc1cc2c(=O)c(-c3nnn(Cc4ccccc4)n3)cn(Cc3ccc(Cl)cc3)c2cc1OC | > 10000 nM | – | – |
| COc1cc2c(=O)c(-c3noc(CCc4ccccc4)n3)cn(Cc3ccc(Cl)cc3)c2cc1OC | > 10000 nM | – | – |
| CN1CCN(c2cc3c(cc2F)c(=O)c(-c2noc(Cc4ccccc4)n2)cn3Cc2ccc(Cl)cc2)CC1 | 23 nM | 840 nM | 7300 nM |
| CN1CCN(c2cc3c(cc2F)c(=O)c(-c2nnc(Cc4ccccc4)o2)cn3Cc2ccc(Cl)cc2)CC1 | 115 nM | 4400 nM | 9800 nM |
| CN1CCN(c2cc3c(cc2F)c(=O)c(-c2noc(Cc4ccc(F)cc4)n2)cn3Cc2ccc(Cl)cc2)CC1 | 19 nM | 1430 nM | 6400 nM |
| CN1CCN(c2cc3c(cc2F)c(=O)c(-c2noc(Cc4ccc(F)cc4F)n2)cn3Cc2ccc(Cl)cc2)CC1 | 75 nM | 3680 nM | 4700 nM |
| CN1CCN(c2cc3c(cc2F)c(=O)c(-c2noc(Cc4ccccc4)n2)cn3Cc2ccc(C(F)(F)F)cc2)CC1 | 24 nM | 360 nM | 15000 nM |
| CN1CCN(c2cc3c(cc2F)c(=O)c(-c2noc(Cc4ccccc4)n2)cn3Cc2ccc(C(F)(F)F)cc2F)CC1 | 14 nM | 250 nM | 7000 nM |
| CN1CCN(c2cc3c(cc2F)c(=O)c(-c2noc(Cc4ccc(F)cc4)n2)cn3Cc2ccc(C(F)(F)F)cc2F)CC1 | 15 nM | 230 nM | 6000 nM |
| CN1CCN(c2cc3c(cc2F)c(=O)c(-c2nnc(Cc4ccccc4)o2)cn3Cc2ccc(C(F)(F)F)cc2F)CC1 | 38 nM | 610 nM | 4600 nM |
| CN1CCN(c2cc3c(cc2F)c(=O)c(-c2nnc(Cc4ccc(F)cc4)o2)cn3Cc2ccc(C(F)(F)F)cc2F)CC1 | 45 nM | 730 nM | 5700 nM |
